Source: ChEMBL document CHEMBL1123258 (J Med Chem, 1986)
pEC50, pIC50: −log10 of the molar value. ≈ marks a conversion by molar mass, not a printed value. Where “and” joins values, the source holds several entries; their conditions need not be identical. Equal values may be shown once.

What was measured:
[1] = Compound was evaluated for the percentage of hydrolysis of compound 2 formed at pH of 2; format: ADME; conditions: pH 2
In short: (§1)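 Stock solutions at 0.6 mg/mL in CH3CN (or CH3OH) were diluted 1:1 with phosphate buffer (pH 7), citrate buffer (pH 4) or 0.1 N HCl-KCl (pH 2). They were held at 23 °C for 22 h, then analysed by reverse-phase HPLC in 0.1 M NaH2PO4-CH3CN (75:25) with 254 nm absorbance. Each value is the amount detected at that time divided by the total detected at start.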

[2] = Compound was evaluated for the percentage of hydrolysis of compound 2 formed at pH of 4; format: ADME; conditions: pH 4; in short: as §1
[3] = Compound was evaluated for the percentage of hydrolysis of compound 2 formed at pH of 7; format: ADME; conditions: pH 7; in short: as §1
[4] = Compound was evaluated for the percentage of hydrolysis product (aglycon) formed at pH of 2; format: ADME; conditions: pH 2; in short: as §1
[5] = Compound was evaluated for the percentage of hydrolysis product (aglycon) formed at pH of 4; format: ADME; conditions: pH 4; in short: as §1
[6] = Compound was evaluated for the percentage of hydrolysis product (aglycon) formed at pH of 7; format: ADME; conditions: pH 7; in short: as §1
[7] = Compound was evaluated for the overall absorbance loss at pH of 2; format: ADME; conditions: pH 2; in short: as §1
[8] = Compound was evaluated for the overall absorbance loss at pH of 4; format: ADME; conditions: pH 4; in short: as §1
[9] = Compound was evaluated for the overall absorbance loss at pH of 7; format: ADME; conditions: pH 7; in short: as §1
[10] = Compound was evaluated for its stability after 22 hr in solution at pH of 2; format: physicochemical; conditions: pH 2, read-out: Recovery; in short: as §1
[11] = Compound was evaluated for the change in Tm of isolated helical DNA in solution; format: ADME
In short: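 Thermal denaturation of calf thymus DNA, 5.2 × 10⁻⁵ M (P), with drug at 5.2 × 10⁻⁶ M, in 0.01 M phosphate buffer pH 7 with EDTA and 5% Me₂SO. ΔTm = Tm of DNA–drug complex minus Tm of DNA alone.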

L1210 [12] = test: Compound was evaluated for the inhibition of DNA synthesis in leukemia L1210 cells; format: functional; conditions: Mus musculus, read-out: ED50 (the source's name)
In short: (§2)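 Actively growing L1210 cells exposed to drug for 3 h; drug dissolved first in Me₂SO, final 1% Me₂SO. Read-out is incorporation of [³H]thymidine into DNA or [³H]uridine into RNA. ED50 is the concentration giving 50% inhibition.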

L1210 [13] = test: Compound was evaluated for the inhibition of RNA synthesis in leukemia L1210 cells; format: functional; conditions: Mus musculus, read-out: ED50 (the source's name); in short: as §2
Mus musculus = organism: Mus musculus; test: Compound was evaluated for the antitumor efficacy at optimal dose against P388 in mice; format: functional
In short: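 Mice given 10⁶ P388 leukemia cells ip on day 0, then dosed ip on day 1 at the optimal dose. Efficacy expressed as % T/C, the mean survival time of treated over control mice; ≥120% counts as active.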

P388/S = test: Compound was evaluated for the growth inhibition of P388/S cells.; format: functional, cell-based; conditions: Mus musculus
In short: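 P388/S is the sensitive line routinely used in screening. Cells were exposed to drug for 48 h before IC50 was determined.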

HeLa [14] = test: (§3) Compound was evaluated for the inhibition of colony formation in HeLa cells; format: functional, Mus musculus; conditions: Homo sapiens, read-out: ID50 (the source's name)
In short: (§4)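 Exponentially growing HeLa cells exposed to drug for 24 h, then plated at 50 cells/mL in drug-free medium. Colonies grown 7–10 days at 37 °C in humidified 95:5 air/CO₂, then scored. ID50 is the concentration giving 50% inhibition of colony growth.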

P388 = test: Compound was evaluated for the growth inhibition of P388/S, cells.; format: functional, cell-based; conditions: Mus musculus
In short: (§5)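 Growth of P388/S cells, the routine screening line, and of the P388/ADR resistant subline measured after 48-h drug exposure. IC50 is the concentration giving 50% growth inhibition.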

[15] = Partition coefficient in octanol-phosphate buffer at pH 7.4; format: physicochemical
In short: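 Drug partitioned between octanol and phosphate buffer pH 7.4. Concentrations in each phase measured by UV absorbance; log P is the log of organic-phase over aqueous-phase concentration.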

HeLa [16] = test: as §3; format: functional; conditions: Homo sapiens, read-out: ID50 (the source's name); in short: as §4
P388/ADR = test: Compound was evaluated for the growth inhibition of P388/ADR cells.; format: functional, cell-based; conditions: Mus musculus; in short: as §5
[17] = Resistance index was measured as ratio of IC50 of P388/ADR to that of P388/S
[18] = Compound was evaluated for the percentage of hydrolysis product formed at pH of 2; format: ADME; conditions: pH 2; in short: as §1
[19] = Compound was evaluated for the percentage of hydrolysis product formed at pH of 4; format: ADME; conditions: pH 4; in short: as §1
[20] = Compound was evaluated for its stability after 22 hr in solution at pH of 4; format: physicochemical; conditions: pH 4, read-out: Recovery; in short: as §1
[21] = Compound was evaluated for its stability after 22 hr in solution at pH of 7; format: physicochemical; conditions: pH 7, read-out: Recovery; in short: as §1
[22] = Compound was evaluated for the percentage of hydrolysis product formed at pH of 7; format: ADME; conditions: pH 7; in short: as §1

| SMILES | Absorbance [7] | Absorbance [8] | Absorbance [9] | remaining at 22 h [10] | Change in Tm [11] | pEC50 (L1210 [12]) | pEC50 (L1210 [13]) | T/C (Mus musculus) | pIC50 (P388) | other results |
| --- | --- | --- | --- | --- | --- | --- | --- | --- | --- | --- |
| COc1cccc2c1C(=O)c1c(O)c3c(c(O)c1C2=O)C[C@@](O)(C(=O)CO)C[C@@H]3OC1CC(N2CCOCC2C#N)C(O)C(C)O1 (stereo partly specified) | 67% | 37% | 17% | 10% | 8.7 | 8.52 | 9.28 | 262% and 233% |  | Hydrolysis [1]: 7%; Hydrolysis [2]: 8%; Hydrolysis [3]: 0.8%; Hydrolysis [4]: 8%; Hydrolysis [5]: 0.1%; Hydrolysis [6]: 0.3%; pIC50 (P388/S): 9.80 |
| COc1cccc2c1C(=O)c1c(O)c3c(c(O)c1C2=O)C[C@@](O)(C(=O)CO)C[C@@H]3O[C@H]1C[C@H](N)[C@H](O)[C@H](C)O1 [DOXORUBICIN] |  |  |  |  | 12.8 | 5.80 | 6.24 | 182% and 273% | 7.17 | IC50 (HeLa [14]): 0.019 µg/mL (≈ 0.035 µM) |
| COc1cccc2c1C(=O)c1c(O)c3c(c(O)c1C2=O)C[C@@](O)(C(=O)CO)C[C@@H]3OC1CC(NCCO)C(O)C(C)O1 (stereo partly specified) |  |  |  |  | 10.7 | 5.28 | 6.09 | 157% and 205% | 6.64 | logD [15]: 0.19; IC50 (HeLa [16]): 0.031 µg/mL (≈ 0.0528 µM); pIC50 (P388/ADR): 5.41; Ratio [17]: 17 |
| COc1cccc2c1C(=O)c1c(O)c3c(c(O)c1C2=O)C[C@@](O)(C(=O)CO)C[C@@H]3OC1CC2C(OC(CO)N2CCO)C(C)O1 (stereo partly specified) |  |  |  |  |  | 6.19 | 6.92 |  |  |  |
| COc1cccc2c1C(=O)c1c(O)c3c(c(O)c1C2=O)C[C@@](O)(C(=O)CO)C[C@@H]3OC1CC(N2CCOCC2)C(O)C(C)O1 (stereo partly specified) | 4% | 12% | 4% | 96% |  |  |  |  |  | Hydrolysis [18]: < 1%; Hydrolysis [19]: < 1%; remaining at 22 h [20]: 88%; remaining at 22 h [21]: 90%; Hydrolysis [22]: < 1% |
